Read-outs that look alike come from different tables or passages of the source.
Tests used:
[1] = test system: endogenously expressed insect nAChRs; assay: Whole-cell voltage clamp electrophysiology on isolated neurons; format: cell-based, Spodoptera frugiperda; settings: for relative agonist efficacy: relative to the amplitude elicited by 1 mM of acetylcholine, holding potential −70 mV
[2] = test system: rat; assay: Acute dermal toxicity; format: in vivo; settings: technical flupyradifurone
[3] = test system: rat; assay: Acute inhalation toxicity; format: in vivo; settings: technical flupyradifurone
[4] = Skin irritation; settings: technical flupyradifurone
[5] = Eye irritation; settings: technical flupyradifurone
[6] = Mutagenicity; settings: technical flupyradifurone
[7] = Carcinogenicity; settings: technical flupyradifurone
[8] = Reproductive and developmental toxicity; settings: technical flupyradifurone
[9] = Fish acute toxicity; settings: rainbow trout, in vivo
[10] = Aquatic invertebrate acute toxicity; settings: Daphnia, in vivo
[11] = Aquatic plant toxicity; settings: algae, in vivo
[12] = test system: Earthworm (Eisenia); assay: Earthworm 14 day toxicity; format: in vivo
[13] = test system: Honey bee; assay: Honey bee acute contact toxicity; format: in vivo; settings: technical flupyradifurone
[14] = test system: Honey bee; assay: Honey bee acute oral toxicity; format: in vivo; settings: technical flupyradifurone
[15] = test system: Honey bee; assay: Honey bee foliage residue test; format: in vivo; settings: at 205 g ha^−1
[16] = test system: Honey bee; assay: Honey bee long-term field studies in oilseed rape; format: in vivo; settings: 205 g AI ha^−1 in oilseed rape, full bloom and bees actively foraging
[17] = test system: Bumblebee; assay: Bumblebee acute contact toxicity; format: in vivo; settings: technical flupyradifurone
[18] = test system: Bemisia tabaci; assay: Whitefly adult leaf-dip bioassay; format: in vivo; settings: for mortality at 16 µg/mL: Bemisia tabaci
Outline: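 Adult B. tabaci, including neonicotinoid-resistant biotype B (Unai, Brazil, 2009). Cotton leaf discs (3.5 cm) were dipped 5 s in solutions made up in 0.02% Triton X-100, with diluent alone for controls. Discs were air-dried and laid on 12 g L−1 agar under ventilated lids. Three replicates per concentration, 20–30 females each, held at 22–24 °C; adult mortality scored after 72 h.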

[19] = test system: Myzus persicae; assay: Speed of action: suppression of aphid honeydew excretion on oilseed rape; format: in vivo; settings: SL200, 75 g AI ha^−1 foliar on oilseed rape
Outline: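 Susceptible M. persicae (strain NS): 100 aphids per plant on the abaxial leaf side of […] oilseed rape (six leaves). Sprayed 50 cm above the canopy with a track sprayer at 75 g AI ha−1 SL200 in 300 L ha−1 water; water controls; two replicates; 22 °C, 60–70% RH. Filter papers under the leaves were changed every 30 min up to 240 min and stained with ninhydrin; honeydew spot area was expressed as suppression relative to preapplication.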

[20] = test system: lettuce aphids (Nasonovia ribisnigri); assay: Field trials against lettuce aphids; format: in vivo; settings: seven lettuce field trials, foliar spray, rate g ha^−1: flupyradifurone 125, pymetrozine 200, thiacloprid 96, spirotetramat 75; for Efficacy (%) 6–10 DAA: 6–10 days after application; for Efficacy (%) 13–15 DAA: 13–15 days after application
Outline: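 Seven lettuce field trials in the EU maritime zone, each including commercial formulated standard insecticides for comparison. Treatments were replicated 3–4 times per trial, with aphid infestations above economic threshold levels. Efficacy was assessed at various intervals after spraying by scoring surviving aphids.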

[21] = test system: B. tabaci CYP6CM1; assay: Metabolism of insecticides by recombinant CYP6CM1 microsomes; format: in vitro ADME, Bemisia tabaci; settings: 20 µM insecticide; 4 h at 30 °C; NADPH-regenerating system; UPLC-MS
Outline: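 B. tabaci CYP6CM1 and Drosophila NADPH CPR were baculovirus-expressed in Sf9 cells and run as microsomes (0.2 mg mL−1 total protein) in 0.1 M K-phosphate. Regenerating system: 1.3 mM NADP+, 3.3 mM glucose-6-phosphate, 3.3 mM MgCl2, 0.4 U mL−1 G6PDH. Insecticide 20 µM, 30 °C, 4 h, triplicates, no-NADPH control. Quenched with acetonitrile (50% final), centrifuged, parent loss measured by UPLC–MS/MS in positive ion mode.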

[22] = test system: tomato plants (Solanum lycopersicum L.); assay: Plant uptake and translocation by phosphor imaging; settings: [14C]-labelled, SL200; tomato plants harvested 1 day after soil drench
Outline: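 Test compound was [pyridinylmethyl-14C]-labelled in SL200 and drenched at 24 mg AI plant−1 onto 21-day-old tomato in 5 L pots of sandy loam at 80–90% water-holding capacity. Plants were kept at 21/16 °C day/night with 14 h light and 60–70% RH. Shoots were cut at the soil surface, pressed, dried 24 h at 50 °C and exposed 6 days to phosphor imaging plates.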

O=C1C=C(N(Cc2ccc(Cl)nc2)CC(F)F)CO1 [Flupyradifurone, 4-{[(6-Chloropyridine-3-yl)methyl] (2,2-difluoroethyl)amino}furan-2 (5H)-one]
type of action on nAChRs ([1]; isolated S. frugiperda neurons): partial agonist
relative agonist efficacy [1]: 0.56
Acute dermal toxicity, rat LD50 [2]: >2000 mg kg^−1 body weight
Acute inhalation toxicity, rat LC50 [3]: >4671 mg m^−3
Skin irritation [4]: Non-irritant
Eye irritation [5]: Non-irritant
Mutagenicity [6]: Not a mutagen
Carcinogenicity [7]: Not a carcinogen
Reproductive and developmental toxicity [8]: No concern
LC50 [9]: > 74.2 µg/mL
EC50 [10]: > 77.6 µg/mL
EC50 [11]: > 80 µg/mL
Earthworm (Eisenia) 14 day LC50 [12]: 193 mg kg^−1 dry weight soil
Honey bee acute contact LD50 [13]: >100 µg bee^−1
Honey bee acute oral LD50 [14]: 1200 ng bee^−1
Honey bee foliage residue [15]: No effects at 205 g ha^−1
Honey bee long-term field studies [16]: No adverse effects
Bumblebee acute contact LD50 [17]: >100 µg bee^−1
mortality at 16 µg/mL ([18]; read-out: adult mortality): 50%
mortality at 16 µg/mL ([18]; read-out: nymph mortality): 100%
time to feeding (honeydew excretion) stop after spray application ([19]; aphids on abaxial leaf side): ≤ 2 h
aphid mortality two days after application ([19]; data not shown): all aphids were dead
Efficacy (%) 6–10 DAA [20]: 96%
Efficacy (%) 13–15 DAA [20]: 83%
degradation of parent compound by CYP6CM1 microsomes [21]: not depleted at all
root uptake and distribution after drench application [22]: fast root uptake

O=[N+]([O-])NC1=NCCN1Cc1ccc(Cl)nc1 [Imidacloprid, imidacloprid, reference compound]
relative agonist efficacy [1]: 0.15
response of adult females ([18]; B. tabaci B-type strain (Unai, Brazil), concentrations of 1000 mg L^−1): do not respond at all
degradation of parent compound by CYP6CM1 microsomes [21]: 23 ± 1%

CC1=NNC(=O)N(/N=C/c2cccnc2)C1 [Pymetrozine, pymetrozine]
Efficacy (%) 6–10 DAA [20]: 79%
Efficacy (%) 13–15 DAA [20]: 57%
degradation of parent compound by CYP6CM1 microsomes [21]: 70 ± 6%

CCOC(=O)OC1=C(c2cc(C)ccc2C)C(=O)N[C@]12CC[C@@H](OC)CC2 [Spirotetramat, spirotetramat]
Efficacy (%) 6–10 DAA [20]: 90%
Efficacy (%) 13–15 DAA [20]: 98%
degradation of parent compound by CYP6CM1 microsomes [21]: not depleted at all

N#C/N=C1\SCCN1Cc1ccc(Cl)nc1 [Thiacloprid, thiacloprid]
Efficacy (%) 6–10 DAA [20]: 88%
Efficacy (%) 13–15 DAA [20]: 72%

CC(c1ccc(C(F)(F)F)nc1)S(C)(=O)=NC#N (centres unmarked) [sulfoxaflor]
degradation of parent compound by CYP6CM1 microsomes [21]: not depleted at all
